Assay results collected from several papers.
Lines come from different studies, so protocols differ.
Target: Phosphorylase b kinase gamma catalytic chain, skeletal muscle/heart isoform (PHKG1, Homo sapiens, UniProt Q16816)

Compound | assay | conditions | remaining binding [%]
c1cnn2ncc(-c3ccnc(N4CCC45COC5)n3)c2c1 | binding | 1 µM | 85
O=C(N[C@H]1CCCCC/C=C\C2C[C@@]2(C(=O)O)NC(=O)[C@@H]2C[C@@H](Oc3ccncc3)CN2C1=O)OC1CCCC1 (stereo partly shown) | binding, competition with immobilised ligand | 1 µM | 88
O=C(c1ccc(Nc2nccc(-c3cc4ccccc4s3)n2)cc1)N1CCC(N2CCCC2)CC1 | binding, competition with immobilised ligand | 1 µM | 96
CC(=O)C1=C(C)N(c2cccc(C(F)(F)F)c2)C(=O)N[C@@H]1c1ccc(C#N)nc1 | cell-free assay, competition with immobilised ligand | 1 µM | 100
O=C(NCCCN1CCOCC1)c1ccc(Nc2ncc(Cl)c(-c3ccc(Cl)s3)n2)cc1 | binding, competition with immobilised ligand | 1 µM | 56
N#CC1(c2ccccn2)CCN(Cc2cc(C(=O)N3CCCC3)c(=O)n3ccccc23)CC1 | cell-free assay, competition with immobilised ligand | 1 µM | 100
COc1cnc(Nc2cccc(S(N)(=O)=O)c2)nc1N1CCN(c2ccccc2)CC1 | binding, competition with immobilised ligand | 1 µM | 97
CN(CCCC(F)(F)F)c1nccc(-c2cnn3ncccc23)n1 | binding | 1 µM | 100
O=C(NCC1CCOCC1)c1n[nH]cc1NC(=O)c1c(F)cccc1F | binding, competition with immobilised ligand | 1 µM | 100
CN(C)c1nccc(-c2cnn3ncccc23)n1 | binding | 1 µM | 100
CC(=O)c1c(NS(C)(=O)=O)c2cc(-c3ccc(Cl)cc3)c(-c3ccc(Cl)cc3Cl)nc2n(C)c1=O | cell-free assay, competition with immobilised ligand | 1 µM | 94
COc1ncc2cc3ccccc3nc2c1C#N | cell-free assay, competition with immobilised ligand | 5 µM | 83
COc1cnc(Nc2cccc(S(N)(=O)=O)c2)nc1N1CCN(c2ccccc2)C(=O)C1 | binding, competition with immobilised ligand | 1 µM | 100
C[C@H]1CCN(c2nccc(-c3cnn4ncccc34)n2)C1 | binding | 1 µM | 100
C[C@@H](c1ccc(-n2cnc3c(N)ncnc32)cc1)N1CCc2nn(C)c(Cc3ccccc3)c2C1=O | binding, competition with immobilised ligand | 0.1 µM | 90
CC1=C(C#N)C(c2ccc3c(c2)c(NC(=O)c2ccccc2C)nn3C)C(C#N)=C(C)N1 | cell-free assay, competition with immobilised ligand | 1 µM | 91
CN(C)c1nccc(-c2cnc3ncccn23)n1 | binding | 1 µM | 100
O=C(O)[C@H]1[C@H](Cn2nnc3ccccc3c2=O)CC[C@@H]1C(=O)c1ccc(OCCC2CCOCC2)cc1 | cell-free assay, competition with immobilised ligand | 1 µM | 74
CN(c1nccc(-c2cnn3ncccc23)n1)C1CC1 | binding | 1 µM | 100
O=C(NCc1ncc(C(F)(F)F)cc1Cl)c1ccc2c(c1)C1(CCS(=O)(=O)CC1)[C@@H](C1CC1)N2S(=O)(=O)c1ccc(F)cc1 | cell-free assay, competition with immobilised ligand | 1 µM | 100
O=C(NCCCN1CCOCC1)c1ccc(Nc2nccc(-c3cc4ccccc4s3)n2)cc1 | binding, competition with immobilised ligand | 1 µM | 49
N[C@H]1CCN(c2nccc(-c3cnn4ncccc34)n2)C1 | binding | 1 µM | 84
